Screening data from PubChem BioAssay.
Kir21 inh: blocks the mouse Kir2.1 inward-rectifier potassium channel; P35561; HEK293-Kir2.1, FluxOR thallium flux fluorescence; active compounds read low; B-score at 10 µM; actives 0.85% (n = 310,000); AID 1672;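 active = fluorescence ratio B-score at or below minus 3 SD of library scores, with starting-brightness B-score within 2 SD, cut at about -4.2 in these data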;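 also: channel flux triggered by added potassium and thallium sulfate stimulus; B-score of peak minus minimum fluorescence over baseline after thallium stimulus; more negative B-score means stronger Kir2.1 block with less thallium influx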
KCNQ1 inh: inhibitors of human KCNQ1 potassium channel. P51787. CHO-K1 KCNQ1, FluxOR thallium flux fluorescence; active compounds read high. B-score at 10 µM. actives 1.3% (n = 310,000). AID 2642;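 active = compounds whose thallium flux B-score, printed positive for inhibition, exceeds three library SD while starting fluorescence stays within three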;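 also: channel opened by potassium depolarization with thallium stimulus after 20 min compound exposure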
KCNK9 inh: blocks the human KCNK9 two-pore domain potassium channel | Q9NPC2 | HEK293 KCNK9, FluxOR thallium flux fluorescence; active compounds read low | B-score at 10 µM | actives 1.2% (n = 310,000) | AID 488922;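 active = ratio B-score over 3 SD below the library mean, with starting fluorescence within 5 SD of its mean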;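 also: negative B-score means less thallium flux so channel inhibition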
KCNK3 block: human KCNK3 channel inhibition, primary screen; O14649; CHO-KCNK3 thallium flux, FluxOR fluorescence; active compounds read low; B-score at 10 µM; actives 0.84% (n = 340,000);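 active = B-score under library mean minus 4 SD, starting fluorescence ratio at most library mean plus 5 SD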;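 also: more negative B-score means stronger inhibition of thallium flux through KCNK3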
KCNQ1 pot: human KCNQ1 channel potentiation or activation. P51787. B-score at 10 µM. CHO-K1 KCNQ1, thallium flux FluxOR fluorescence; active compounds read high. AID 2648. actives 0.35% (n = 310,000);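 active = fluorescence ratio B-score, a plate-corrected score, at least three library SD, with initial intensity B-score within 5 SD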
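Doses: Single concentration per compound, DMSO matched to controls | Test system: KCNQ1-transfected CHO-K1 cells | Timing: 90 min dye loading and 20 min compound exposure, both at room temperature | Measured by: Kinetic FluxOR thallium fluorescence, 10-s 1-Hz baseline, 110-s post-stimulus read | Medium: Assay buffer with matched DMSO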
hERG protect: hERG (human) protection from proarrhythmic block | CHO-hERG, FluxOR thallium flux, dofetilide IC70 present | Q12809 | activation (rescue from dofetilide block), less the hit threshold, % at 10 µM | AID 1511 | actives 0.51% (n = 310,000);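 active = activation above the mean of controls blocked by dofetilide plus 5 SD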;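 also: thallium influx through hERG after potassium depolarization seen as dye fluorescence rise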
Starred values were filed as active, the others as inactive; i = inactive; · = not tested or not shown. Most compounds without a hit are left out; they make up all but 3.7% or so of the library.

SMILES | Kir21 inh | KCNQ1 inh | KCNK9 inh | KCNK3 block | KCNQ1 pot | hERG protect
Cc1cccnc1NC(=O)c1cccc(S(=O)(=O)NCc2ccccc2)c1 | -0.81 | i | i | i | i | -11
COCC1CCN(Cc2nc(COc3ccccc3)no2)C1 (stereo unspecified) | -0.45 | i | i | i | i | -11
COc1ccccc1/C=N/Nc1cc(N(C)C)nc(N(C)C)n1 | -0.29 | 6* | i | i | i | -7
Cc1ccc(S(=O)(=O)N2CCCC2)cc1C(=O)N1CCN(Cc2ccccc2)CC1 | -1 | i | i | i | i | -10
O=C(COC(=O)c1ccncc1)Nc1cccc2ccccc12 | · | · | · | -8.8* | · | ·
CCOc1ccc(C(C)NC(=S)NCc2ccc(F)cc2)cc1 (stereo unspecified) | 1.6 | i | i | i | i | -7
Cc1ccc(OCCCNC2CCCC2)cc1 | 2.4 | i | i | i | i | -9
Cc1cccc(CSCCNC(=O)COc2ccc(Cl)cc2)c1 | 0.66 | i | i | i | i | -6
Oc1c(Cl)cc(Cl)cc1C=Nc1ccc(Br)cc1 | 0.72 | i | i | i | i | 5.0*
C=CC[n+]1c(C)csc1Nc1ccc(C)cc1 | 0.15 | i | i | i | i | -8
Cc1onc(-c2c(Cl)cccc2Cl)c1C(N)=O | 1.8 | i | i | i | i | -2
Cc1c(N=Cc2cc(Br)cc(Br)c2O)cccc1C(=O)O | 2.5 | i | i | i | 10* | -25
S=c1[nH]nc(CSc2nc3ccccc3s2)n1C1CCCCC1 | -2.6 | i | -7.5* | i | 22* | 4
O=C1CCCN1CCCNS(=O)(=O)c1cccc(F)c1 | -1.3 | i | i | i | i | 4.9*
NS(=O)(=O)c1cccc(NC(=O)CSc2nc3nc(-c4cccs4)cc(C(F)(F)F)c3c(=O)[nH]2)c1 | -1.2 | i | i | i | i | -12
Cc1cccc(NS(=O)(=O)c2cccc(C(=O)NCC(c3ccco3)N(C)C)c2)c1 (stereo unspecified) | 0.56 | i | i | i | i | -17
CC(C)N(Cc1ccccc1)C(=S)NC(=O)C1(C)CC1(Cl)Cl (stereo unspecified) | -1.5 | i | i | i | 26* | 21*
Cc1ccc(OCC(O)CN2CCc3ccccc3C2)c(C)c1 (stereo unspecified) | -7.9* | i | i | i | i | -8
COc1ccc(C2=NN(c3ccc(C=O)cc3)C(c3ccccc3)C2)cc1 (stereo unspecified) | -0.05 | 6* | i | · | i | -4
CCCCn1c(-c2csc(C(C)C)c2)n[nH]c1=S | -1.9 | i | i | i | i | 5.0*
COc1ccc2oc(C(=O)Nc3nc(-c4ccccn4)cs3)c(C)c2c1 | 1.1 | i | i | i | i | -13
Cc1ccc(NC(=S)NCCSc2ccc(Cl)cc2)c(C)c1 | -3.3 | i | i | i | i | -5
O=C1Nc2ccccc2C(=O)C1(Cl)Cc1ccccc1 (stereo unspecified) | -5.2* | i | i | i | i | -4
CCCOc1ccc(-c2nc(OC)c3ccccc3n2)cc1 | 0.93 | i | -6.6* | i | i | -3
Cc1ccc(C)c(SCc2noc(C(=O)NC(C)C)c2C(=O)O)c1 | -0.77 | i | i | i | 9* | 0
SMILES | Kir21 inh | KCNQ1 inh | KCNK9 inh | KCNK3 block | KCNQ1 pot | hERG protect
CCOc1ccccc1N(CC(=O)OC)S(C)(=O)=O | 1.1 | i | i | i | i | 4.6*
COC(=O)c1ccc(OCCN2CCCCCC2)cc1 | 0.05 | i | i | i | i | -12
CCOC(=O)C1=NN(C(=O)c2cccc(Br)c2)C(O)(C(C)(C)C)C1 (stereo unspecified) | 1.3 | i | i | · | 66* | 51*
O=CN1CCN(S(=O)(=O)c2ccc(S(=O)(=O)NC3CCCCC3)cc2)CC1 | -1.3 | i | i | i | i | -5
O=C(OCCCOC(=O)c1ccc(O)cc1)c1ccc(O)cc1 | -4.9* | i | i | i | i | -23
CCOc1c(Br)cc(CNC2CCCCCCC2)cc1OC | -4.3* | i | i | i | i | -12
CCOC(=O)c1c(C)[nH]c(C(=O)OCc2csc(CC(=O)Nc3ccccc3C)n2)c1C | 0.23 | i | i | i | i | -15
COc1ccc2c(c1OC)C(=O)OC2Nc1nc(-c2ccc(-c3ccccc3)cc2)cs1 (stereo unspecified) | 1.5 | i | -7.1* | i | i | -14
COCCn1nnnc1C(c1cccs1)N1CCN(c2cc(C)ccc2C)CC1 (stereo unspecified) | -0.96 | i | -8* | -9.2* | i | -8
O=C(CSc1nc2ccsc2c(=O)n1Cc1ccccc1)NCC1CCCO1 (stereo unspecified) | -1.2 | i | i | i | i | -12
CN1CCC2CC1c1cc(-c3ccc(C(F)(F)F)cc3)ccc12 (stereo unspecified) | · | · | · | i | · | ·
COc1cccc(NC(=O)C(C)SCc2ccccc2)c1 (stereo unspecified) | 0.21 | i | i | i | i | -9
O=S(=O)(NCCCCNS(=O)(=O)c1ccc(F)cc1)c1ccc(F)cc1 | 0.73 | i | i | i | i | -7
CCCCNc1c(-c2cccc(-c3cc(C(C)=O)cs3)c2)nc2ccc(C)cn12 | 1.6 | 6* | i | i | i | -40
Cc1ccc(C(=O)Nc2cccnc2Oc2ccc(Cl)cc2)cc1 | -1.4 | i | i | i | i | -12
CCOc1ccc2ccc(OCC)c(/C=N/n3cnnc3)c2c1 | 1.5 | i | i | i | i | -3
Oc1oc(-c2ccccc2)nc1/C=N/c1nccs1 | -1.4 | i | i | i | 12* | 0
COc1ccccc1CC(=O)N1CCCc2cc(C)ccc21 | -7.3* | i | i | i | i | -3
COC(=O)[C@@]12CCCCN1[C@H](c1ccc(-c3ccc4c(c3)OCO4)cc1)[C@H]1C(=O)N(C)C(=O)[C@H]12 | · | · | · | i | · | ·
C=C(C)Cn1c(SCC#N)nc2ccccc2c1=O | -0.07 | i | i | i | i | -8
CN(C(=O)Cn1c(=O)oc2ccccc21)C1CCCCC1 | · | · | · | i | · | ·
O=C(Nc1ncc(Br)s1)C(Cc1ccccc1)n1cccc1 (stereo unspecified) | -1.5 | i | i | i | 31* | 11*
